Values after ≈ are worked out from the molar mass of the structure shown. Some results are limits rather than exact numbers.

Data set [1] concerns Mycobacterium tuberculosis. Kind of data set: Antitubercular activity against dormant stage of Mycobacterium tuberculosis H37Ra ATCC 25177 after 12 days by XRMA. The format is functional, organism-based. Particulars: H37Ra ATCC 25177, 288 h. A digest of the protocol:
(§1)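 MIC against dormant-stage bacilli, read out by XTT reduction menadione assay (XRMA), with rifampicin MIC determined the same way as reference.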

Data set [2] deals with Mycobacterium tuberculosis. Kind of data set: Antitubercular activity against dormant stage of Mycobacterium tuberculosis H37Ra ATCC 25177 assessed as growth inhibition at 3 ug/ml after 12 days by XRMA relative to control. It counts as functional. The following applies: H37Ra ATCC 25177, 288 h.
Data set [3] has as its system Mycobacterium tuberculosis. Description: Antitubercular activity against dormant stage of Mycobacterium tuberculosis H37Ra ATCC 25177 infected in human THP1 cells by nitrate reductase assay. The format is functional, organism-based. The following applies: for MIC90: H37Ra ATCC 25177; for IC50: H37Ra ATCC 25177, THP-1.
Data set [4] concerns THP-1. Kind of data set: Cytotoxicity against human THP1 cells at 10 ug/ml. It counts as cell-based.
The test system of the next data set is A549. Description: (§2) Growth inhibition of human A549 cells by MTT assay. It counts as cell-based. Particulars: a549. A digest of the protocol: (§3)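 Human cancer cell lines were exposed in vitro to a range of compound concentrations. Viability was read by MTT colorimetric assay, and GI50 and GI90 were derived from the concentration series.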
Data set [5] can be described thus: as §2. It counts as cell-based. Particulars: A549 cells. A digest of the protocol:
as §3

The subject of data set [6] is THP-1. Kind of data set: Cytotoxicity against human THP1 cells at 30 ug/ml. The format is cell-based.
For data set [7], the system named is Mycobacterium tuberculosis. Description: Antitubercular activity against dormant stage of Mycobacterium tuberculosis H37Ra ATCC 25177 assessed as growth inhibition at 10 ug/ml after 12 days by XRMA relative to control. It counts as functional. The following applies: H37Ra ATCC 25177, 288 h.
In data set [8] the test system is Mycobacterium tuberculosis. Description: Antitubercular activity against dormant stage of Mycobacterium tuberculosis H37Ra ATCC 25177 assessed as growth inhibition at 30 ug/ml after 12 days by XRMA relative to control. Particulars: H37Ra ATCC 25177, 288 h. It counts as functional.
Data set [9] has as its system Mycobacterium tuberculosis. Kind of data set: Antitubercular activity against dormant stage of Mycobacterium tuberculosis H37Ra ATCC 25177 by two fold dilution technique. It counts as functional. A digest of the protocol: as §1
Data set [10] concerns THP-1. Description: Cytotoxicity against human THP1 cells at 3 ug/ml. It counts as cell-based.
Data set [11] in a line: (§4) Growth inhibition of human PANC1 cells by MTT assay. The format is cell-based, PANC-1. Particulars: PANC-1 cells. The method, boiled down:
as §3
(Formazan colour is commonly taken as a measure of viable cells.)

The test system of the next data set is PANC-1. Described as §4. The format is cell-based. Particulars: panc-1. The method, boiled down:
as §3

Data set [12] can be described thus: Growth inhibition of human THP1 cells. It counts as cell-based. Particulars: THP-1 cells.
A short description of data set [13]: (§5) Growth inhibition of human HeLa cells by MTT assay. It counts as cell-based. Particulars: HeLa cells. A digest of the protocol: as §3
The next data set concerns HeLa. The description is as §5. The format is cell-based. The following applies: hela. The method, boiled down:
as §3

Regarding `Cc1nc(C)c(-c2nn(-c3ccc(F)cc3)cc2C2CC(c3cc(Br)ccc3O)=NN2)s1` (stereo unspecified), the IC50 in data set [1] is 0.31 µM; in [3], 0.41 µM. Also, the inhibition at 3 µg/mL in [2] is 42.5%. Further, the figures for the MIC90 in [3] and in data set [9] were 2.95 µM (≈ 1.51 µg/mL) and 5.79 µM (≈ 2.97 µg/mL), respectively. Besides, the Activity in the data set with THP-1 [4] is listed as 14.69%; with THP-1 [6], 19.51%; in the data set with THP-1 [10], 13.91%. Also, the GI90 in the data set on A549 turned out to be 154.68 µg/mL (≈ 302 µM); in the data set on PANC-1 it was 115.65 µg/mL (≈ 226 µM); in the data set with HeLa it was 43.11 µg/mL (≈ 84.1 µM). In addition, the GI50 was 81.4 µg/mL (≈ 159 µM) in data set [5], 76.4 µg/mL (≈ 149 µM) in [11], greater than 30 µg/mL in data set [12] and 21.6 µg/mL (≈ 42.2 µM) in data set [13]. The inhibition at 10 µg/mL in data set [7] stood at 75.5%. Further, in [8], the inhibition at 30 µg/mL came out at 88.2%.

For `Cc1nc(C)c(-c2nn(-c3ccc(F)cc3)cc2-c2cc(=O)c3cc(Cl)c(C)cc3o2)s1`, the IC50 in data set [1] is 1.67 µM; in [3] it was 0.67 µM. The inhibition at 3 µg/mL in [2] was determined as 53.5%. Besides, the MIC90 in data set [3] was determined as 2.94 µM (≈ 1.37 µg/mL); in [9] it was 3.69 µM (≈ 1.72 µg/mL). In addition, the Activity in the data set on THP-1 [4] is given as 16.62%; in the data set on THP-1 [6] it was 24.65%; in the data set with THP-1 [10], 12.82%. The GI90 in the data set on A549 was greater than 250 µg/mL; in the data set with PANC-1 it was greater than 250 µg/mL; with HeLa it was 53.48 µg/mL (≈ 115 µM). For the same molecule, the GI50 was greater than 250 µg/mL in [5], greater than 250 µg/mL in data set [11], greater than 30 µg/mL in data set [12] and 16.7 µg/mL (≈ 35.8 µM) in data set [13]. The inhibition at 10 µg/mL in data set [7] stood at 23.2%. Moreover, the inhibition at 30 µg/mL in data set [8] amounted to 93.7%.

In the case of `Cc1nc(C)c(-c2nn(-c3ccc(F)cc3)cc2C2CC(c3cc(Cl)ccc3O)=NN2)s1` (stereo unspecified), the IC50 was 0.06 µM in data set [1] and 0.36 µM in [3]. Besides, in [2], the inhibition at 3 µg/mL worked out at 41.6%. Further, the MIC90 turned out to be 1.5 µM (≈ 0.702 µg/mL) in data set [3] and 2.48 µM (≈ 1.16 µg/mL) in [9]. In addition, the Activity with THP-1 [4] was determined as 11.51%; in the data set on THP-1 [6], 17.04%; in the data set on THP-1 [10], 7.09%. Further, the GI90 with A549, with PANC-1 and in the data set on HeLa was greater than 250 µg/mL in each case. Moreover, the GI50 in data set [5] was greater than 250 µg/mL; in data set [11], greater than 250 µg/mL; in [12], greater than 30 µg/mL; in [13], greater than 250 µg/mL. In data set [7], the inhibition at 10 µg/mL is 79.7%. The inhibition at 30 µg/mL in data set [8] worked out at 97.2%.

As a reminder, the IC50 is the concentration that inhibits the measured activity by half. One may read the inhibition as how much of the control response was suppressed. In general, MIC90 refers to an inhibitory concentration at the 90% level, which refers to growth in some studies and to a panel of isolates in others. As usually defined, the GI50 is the concentration that inhibits growth by half. A high value points to less potent growth inhibition.

Values taken from ChEMBL document CHEMBL4392833, “Thiazolyl-pyrazole derivatives as potential antimycobacterial agents” (Bioorg Med Chem Lett, 2019).
